The results in this text go back to ChEMBL document CHEMBL1800025 (J Med Chem, 2011).

The target in test [1] is Dual specificity tyrosine-phosphorylation-regulated kinase 1A (Rattus norvegicus, UniProt Q63470). Briefly: Inhibition of rat recombinant GST-tagged DYRK1A using KKISGRLSPIMTEQ as substrate and [gamma32]-ATP after 30 mins by scintillation counting. The procedure, abridged:
(§1)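 GST fusion kinases expressed in E. coli and purified on glutathione-agarose; DYRK1A is rat, DYRK2 is human. Assay buffer A (25 mM Tris-HCl pH 7.5, 10 mM MgCl2, 1 mM EGTA, 1 mM DTT, 50 μg/mL heparin) plus 0.15 mg/mL BSA. Product captured on P81 paper, washed in 1% phosphoric acid, scintillation counted. Activity expressed as percent of uninhibited control.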

Test [2] concerns the target T1, Dual specificity tyrosine-phosphorylation-regulated kinase 2 (Homo sapiens, UniProt Q92630).
T1 sequence (Q92630 whole entry): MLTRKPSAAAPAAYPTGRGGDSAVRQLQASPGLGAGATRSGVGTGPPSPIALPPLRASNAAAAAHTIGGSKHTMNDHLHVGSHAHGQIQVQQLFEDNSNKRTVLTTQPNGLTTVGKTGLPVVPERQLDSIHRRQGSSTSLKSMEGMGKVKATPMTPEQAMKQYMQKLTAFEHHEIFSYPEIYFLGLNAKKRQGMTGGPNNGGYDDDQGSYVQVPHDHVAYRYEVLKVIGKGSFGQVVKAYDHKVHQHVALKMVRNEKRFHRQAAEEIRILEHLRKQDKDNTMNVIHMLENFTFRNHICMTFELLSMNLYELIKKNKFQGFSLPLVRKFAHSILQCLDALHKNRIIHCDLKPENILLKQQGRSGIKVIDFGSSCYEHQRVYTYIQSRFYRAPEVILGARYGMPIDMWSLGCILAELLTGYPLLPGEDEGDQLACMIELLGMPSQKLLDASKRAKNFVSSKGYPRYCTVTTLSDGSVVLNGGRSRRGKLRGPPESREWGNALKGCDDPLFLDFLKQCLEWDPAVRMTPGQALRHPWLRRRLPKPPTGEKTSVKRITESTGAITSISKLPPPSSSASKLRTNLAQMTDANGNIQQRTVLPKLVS
Briefly: Inhibition of human recombinant GST-tagged DYRK2 using KKISGRLSPIMTEQ as substrate and [gamma32]-ATP after 30 mins by scintillation counting. The procedure, abridged: as §1

For test [3], the target named is Dual specificity protein kinase CLK1 (Mus musculus, UniProt P22518). Description: Inhibition of mouse recombinant GST-tagged CLK1 using GRSRSRSRSRSR as substrate. The essentials: (§2)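 Mouse GST-fusion CLK1 or CLK3 expressed in E. coli. Assay buffer A (Tris-HCl pH 7.5, MgCl2, EGTA, DTT, heparin) plus 0.15 mg/mL BSA. RS peptide 1 μg/assay, 15 μM ATP final, 30 C. Blank subtracted; activity expressed as percent of activity without inhibitor. DMSO controls. Concentration range up to 10 μM.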
Sequence of Dual specificity protein kinase CLK1 (P22518 whole entry, the tested form may be a part): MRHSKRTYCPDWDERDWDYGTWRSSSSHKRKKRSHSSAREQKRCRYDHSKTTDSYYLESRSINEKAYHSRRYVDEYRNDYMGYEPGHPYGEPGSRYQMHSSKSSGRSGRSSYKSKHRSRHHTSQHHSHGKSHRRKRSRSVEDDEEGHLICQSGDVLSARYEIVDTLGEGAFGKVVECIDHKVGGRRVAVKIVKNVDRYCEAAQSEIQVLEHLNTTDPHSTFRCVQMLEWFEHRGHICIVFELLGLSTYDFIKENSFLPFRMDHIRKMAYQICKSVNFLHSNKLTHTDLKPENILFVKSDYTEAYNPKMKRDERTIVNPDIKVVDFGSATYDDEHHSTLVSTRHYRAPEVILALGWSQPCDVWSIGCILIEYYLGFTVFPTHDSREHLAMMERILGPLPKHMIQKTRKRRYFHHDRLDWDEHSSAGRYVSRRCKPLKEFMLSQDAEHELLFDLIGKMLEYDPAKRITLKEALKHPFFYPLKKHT

The target of test [4] is Dual specificity protein kinase CLK3 (Mus musculus, UniProt O35492). Description: Inhibition of mouse recombinant GST-tagged CLK3 using GRSRSRSRSRSR as substrate. The essentials:
as §2

Test [5] has as its target Serine/threonine-protein kinase pim-1 (Homo sapiens, UniProt P11309). Description: Inhibition of human recombinant Pim1. The essentials:
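Kinase assayed in buffer C (25 mM Mops pH 7.2, 60 mM beta-glycerophosphate, 30 mM p-nitrophenylphosphate, 15 mM MgCl2, 5 mM EGTA, 1 mM DTT, 0.1 mM vanadate) with 1 mg/mL histone H1. DMSO controls.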

The species entered for the next test is Sus scrofa. Description: Inhibition of pig brain CK1 delta/epsilon using RRKHAAIGpSAYSITA as substrate at 10 uM. The essentials:
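Native CK1δ/ε from porcine brain, assayed in 3-fold diluted buffer C with 25 μM CKS peptide substrate. 15 μM ATP final, 30 C. Activity is percent of uninhibited control after blank subtraction, with DMSO controls. Inhibitor tested over a range of concentrations up to 10 μM.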

The target of test [6] is Glycogen synthase kinase-3 alpha/beta (Sus scrofa). Description: Inhibition of pig brain GSK-3alpha/beta.
In test [7] the test system is Cyclin-dependent kinase 5/p25 (Homo sapiens). Briefly: Inhibition of human recombinant CDK5/p25 at 10 uM.

SMILES strings stand for the structures. Active and inactive are the calls of the source. The calls are words filed in the database; no cut-off is given here.

Sequence of Dual specificity protein kinase CLK3 (O35492 whole entry): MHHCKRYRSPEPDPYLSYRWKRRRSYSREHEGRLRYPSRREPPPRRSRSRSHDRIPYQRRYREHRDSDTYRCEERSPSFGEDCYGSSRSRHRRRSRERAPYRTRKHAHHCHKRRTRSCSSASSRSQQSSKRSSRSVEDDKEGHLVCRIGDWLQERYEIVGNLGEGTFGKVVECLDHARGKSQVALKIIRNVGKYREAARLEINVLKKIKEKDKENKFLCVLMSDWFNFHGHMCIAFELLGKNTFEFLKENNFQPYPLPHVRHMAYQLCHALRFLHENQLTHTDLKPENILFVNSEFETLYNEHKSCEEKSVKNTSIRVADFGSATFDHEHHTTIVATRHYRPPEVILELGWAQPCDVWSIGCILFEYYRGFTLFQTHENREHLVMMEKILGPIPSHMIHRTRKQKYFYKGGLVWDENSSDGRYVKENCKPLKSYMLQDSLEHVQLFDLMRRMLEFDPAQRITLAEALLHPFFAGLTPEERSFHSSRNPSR
Sequence of Serine/threonine-protein kinase pim-1 (P11309 whole entry): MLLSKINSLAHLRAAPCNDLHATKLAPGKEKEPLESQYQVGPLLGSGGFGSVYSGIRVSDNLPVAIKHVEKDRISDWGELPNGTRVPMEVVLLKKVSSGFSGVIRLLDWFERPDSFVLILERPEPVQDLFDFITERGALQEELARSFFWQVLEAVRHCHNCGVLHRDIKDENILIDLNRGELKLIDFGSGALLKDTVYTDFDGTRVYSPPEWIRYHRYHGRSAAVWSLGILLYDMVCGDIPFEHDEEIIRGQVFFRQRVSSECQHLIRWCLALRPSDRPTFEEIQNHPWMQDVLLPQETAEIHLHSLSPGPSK

On to `COc1ccc(NC2=N/C(=C\c3ccc4c(c3)OCO4)C(=O)N2C)cc1`, for which the IC50 – broadly, the midpoint of a concentration-inhibition curve – was 0.24 µM in test [1]; 0.51 µM in test [2]; 0.45 µM in test [3]; > 10 µM in test [4]; 4.1 µM in test [5]; 0.7 µM in test [6]. The inhibition result (in the test listed under Sus scrofa; in test [7]) was “inactive” each time.

For the compound `CN1C(=O)/C(=C/c2ccc3c(c2)OCO3)N=C1NCc1ccc2c(c1)OCO2`, the IC50 is 3.2 µM in test [1]; 3.3 µM in test [2]; 0.23 µM in test [3]; > 10 µM in test [4]; 0.59 µM in test [5]. Besides, the inhibition entry in the test listed under Sus scrofa was “inactive”.

For the compound `CCNC1=N/C(=C\c2ccc3c(c2)OCO3)C(=O)N1`, the IC50 in test [1] was 0.41 µM; in test [2] it was 0.16 µM; in test [3] it was 0.4 µM; in test [4], 3.7 µM; in test [5] it was 3.1 µM; in test [6] it was 2.4 µM. Besides, the inhibition result (in the test filed under Sus scrofa; in test [7]) was “inactive” each time.

For the compound `COc1ccc(NC2=N/C(=C\c3ccc4c(c3)OCO4)C(=O)N2)cc1`, the IC50 in test [1] is 0.11 µM; in test [2], 0.08 µM; in test [3] it was 0.83 µM; in test [4], 10 µM; in test [5], > 10 µM. In the test listed under Sus scrofa, the inhibition entry was “inactive”.

Turning to `CC(C)NC1=N/C(=C\c2ccc3c(c2)OCO3)C(=O)N1C`, the IC50 in test [1] turned out to be 0.39 µM; in test [2], 0.53 µM; in test [3], 0.26 µM; in test [4], 2 µM; in test [5] it was 4 µM. Also, the inhibition entry in the test filed under Sus scrofa is “inactive”.

For `CN1C(=O)/C(=C/c2ccc3c(c2)OCO3)N=C1NCc1ccccc1`, the 50% inhibitory concentration (IC50) was 0.38 µM in test [1]; 0.56 µM in test [2]; 0.2 µM in test [3]; 0.94 µM in test [4]; 3.7 µM in test [5]; > 10 µM in test [6]. Besides, the inhibition result (in the test filed under Sus scrofa; in test [7]) was “inactive” throughout.

Take `CN1C(=O)/C(=C/c2ccc3c(c2)OCO3)N=C1NCCN`: the half-inhibitory concentration (IC50) in test [1] was 0.91 µM; in test [2], 0.71 µM; in test [3], 0.19 µM; in test [4], 5 µM; in test [5], 3.1 µM; in test [6], 0.91 µM. Further, the inhibition entry (in the test filed under Sus scrofa; in test [7]) was “inactive” in each case.

As for `CCOC(=O)C(=O)NC1=N/C(=C\c2ccc3c(c2)OCO3)C(=O)N1C`, the IC50 was 6.1 µM in test [1]; 6.5 µM in test [2]; 3.1 µM in test [3]; > 10 µM in test [4]; 7 µM in test [5]; > 10 µM in test [6]. In addition, the inhibition result (in the test filed under Sus scrofa; in test [7]) was “inactive” throughout.

In the case of `O=C1NC(Nc2ccc(O)cc2)=N/C1=C\c1ccc2c(c1)OCO2`, the IC50 stood at 0.096 µM in test [1]; 0.06 µM in test [2]; 0.06 µM in test [3]; 0.52 µM in test [4]; 1.2 µM in test [5]. Besides, in the test filed under Sus scrofa, the inhibition result is “inactive”.

`CN1C(=O)/C(=C/c2ccc3c(c2)OCO3)N=C1Nc1ccc(O)cc1`: the IC50 amounted to 0.44 µM in test [1]; 1.1 µM in test [2]; 1 µM in test [3]; 3.9 µM in test [4]; 4 µM in test [5]. For the same compound, in the test listed under Sus scrofa, the inhibition entry was “inactive”.

As for `Cc1ccc(NC2=N/C(=C\c3ccc4c(c3)OCO4)C(=O)N2)cc1`, the IC50 was 0.17 µM in test [1]; 0.061 µM in test [2]; 0.32 µM in test [3]; > 10 µM in test [4]; 9 µM in test [5]. The inhibition entry in the test filed under Sus scrofa was “inactive”.

As for `CN1C(=O)/C(=C/c2ccc3c(c2)OCO3)N=C1Nc1ccc2c(c1)OCO2`, the half-maximal inhibitory concentration (IC50) in test [1] is 0.4 µM; in test [2], 0.1 µM; in test [3], 0.16 µM; in test [4], > 10 µM; in test [5], > 10 µM; in test [6], 5.8 µM. For the same compound, the inhibition entry (in the test filed under Sus scrofa; in test [7]) was “inactive” each time.

For `COCCNC1=N/C(=C\c2ccc3c(c2)OCO3)C(=O)N1C`, the 50% inhibitory concentration (IC50) was 0.57 µM in test [1]; 0.77 µM in test [2]; 0.073 µM in test [3]; 3.1 µM in test [4]; > 10 µM in test [5]. Moreover, the inhibition result in the test listed under Sus scrofa is “inactive”.

With `CC(=O)NC1=N/C(=C\c2ccc3c(c2)OCO3)C(=O)N1C`, the IC50 in test [1] is 3.1 µM; in test [2], 5.1 µM; in test [3], 2.4 µM; in test [4], > 10 µM; in test [5] it was > 10 µM. In the test filed under Sus scrofa, the inhibition entry is “inactive”.

For `CN1C(=O)/C(=C/c2ccc3c(c2)OCO3)N=C1NC1CCCC1`, the 50% inhibitory concentration (IC50) was 3.7 µM in test [1]; 6 µM in test [2]; 0.14 µM in test [3]; > 10 µM in test [4]; 0.3 µM in test [5]. The inhibition entry in the test filed under Sus scrofa is “inactive”.

Regarding `CNC1=N/C(=C\c2ccc3c(c2)OCO3)C(=O)N1C`, the 50% inhibitory concentration (IC50) came to 2.1 µM in test [1]; 2.2 µM in test [2]; 0.77 µM in test [3]; 3.2 µM in test [4]; 3.5 µM in test [5]. In addition, the inhibition entry in the test filed under Sus scrofa is “inactive”.

Consider `CCCCNC1=N/C(=C\c2ccc3c(c2)OCO3)C(=O)N1C`, for which the IC50 was found to be 0.5 µM in test [1]; 0.61 µM in test [2]; 0.13 µM in test [3]; 1.1 µM in test [4]; 4.6 µM in test [5]. Moreover, in the test listed under Sus scrofa, the inhibition entry was “inactive”.

Consider `O=C1NC(Nc2ccc3c(c2)OCO3)=N/C1=C\c1ccc2c(c1)OCO2`, for which the half-inhibitory concentration (IC50) in test [1] turned out to be 0.066 µM; in test [2] it was 0.04 µM; in test [3] it was 0.17 µM; in test [4] it was 0.36 µM; in test [5], 5 µM. In the test listed under Sus scrofa, the inhibition entry is “inactive”.

Consider `CN1C(=O)/C(=C/c2ccc3c(c2)OCO3)N=C1NCCCCCO`, for which the IC50 in test [1] worked out at 2.1 µM; in test [2], 2 µM; in test [3] it was 0.14 µM; in test [4], 7 µM; in test [5] it was 6.1 µM. In addition, in the test listed under Sus scrofa, the inhibition result was “inactive”.

Consider `CCCNC1=N/C(=C\c2ccc3c(c2)OCO3)C(=O)N1C`, for which the half-inhibitory concentration (IC50) in test [1] stood at 0.54 µM; in test [2], 0.55 µM; in test [3], 0.31 µM; in test [4] it was 1.2 µM; in test [5], 4.5 µM. Also, in the test filed under Sus scrofa, the inhibition result is “inactive”.

On to `CN1C(=O)/C(=C/c2ccc3c(c2)OCO3)N=C1Nc1ccccc1`, for which the half-maximal inhibitory concentration (IC50) turned out to be 0.31 µM in test [1]; 0.46 µM in test [2]; 0.084 µM in test [3]; 4.6 µM in test [4]; 2.6 µM in test [5]. Moreover, in the test filed under Sus scrofa, the inhibition entry was “inactive”.

Regarding `CN1C(=O)/C(=C/c2ccc3c(c2)OCO3)N=C1NCCCO`, the IC50 in test [1] came to 0.28 µM; in test [2], 0.47 µM; in test [3] it was 0.233 µM; in test [4], 3.9 µM; in test [5], 6.5 µM. Also, the inhibition result in the test filed under Sus scrofa is “inactive”.
